Measurements from ChEMBL document CHEMBL3259808, “Optimization of antitrypanosomatid agents: identification of nonmutagenic drug candidates with in vivo activity” (J Med Chem, 2014).
pIC50: −log10 of the molar value. Active and inactive are the calls of the source.

Experiments:
Trypanosoma cruzi [1] = assay: Antitrypanosomal activity against Trypanosoma cruzi Tulahuen 2 epimastigotes assessed as growth inhibition after 5 days; format: functional, organism-based; details: Trypanosoma cruzi, Tulahuen 2, 120 h
Method in brief: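 Epimastigotes were grown axenically at 28 °C in BHI-tryptose with 5% FBS and seeded from a 5–7 day culture at 1 × 10⁶ cells/mL. Drug from a DMSO stock was added (final DMSO ≤0.4%; the control contained 0.4% DMSO). Duplicates were run. A600 was read at day 5, and % inhibition was calculated relative to day-0 and control readings. IC50 = concentration that halves the absorbance ratio.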

[2] = Selectivity index, ratio of IC50 for African green monkey Vero cells to IC50 for Trypanosoma cruzi Sylvio X-10 amastigotes; format: toxicity, cell-based; details: read-out: Ratio IC50
Method in brief: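 VERO cytotoxicity: cells exposed 48 h at 37 °C, 5% CO2 to serial dilutions from a maximum of 2000 μM (DMSO stocks; DMSO <0.1% control); growth inhibition read by MTT at 570 nm. Amastigote IC50: Sylvio X-10-infected VERO cells, five doses, infected cells counted among 300 (Giemsa), quadruplicate, three experiments, sigmoidal fit. SI = IC50 VERO / IC50 amastigote.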

Trypanosoma cruzi [3] = assay: Antitrypanosomal activity against Trypanosoma cruzi CL Brener infected in BALB/c mouse assessed as mouse survival at 214 umol/kg/day, po for 14 days administered in cholesterol/surfactant/phosphate buffer measured up to 60 days relative to control; format: functional
Method in brief: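 Infected male BALB/c mice (30 days old, 25–30 g) were gavaged daily from day 6 postinfection for 14 days. Vehicle was a microemulsion of 10% cholesterol, 10% surfactant (soya phosphatidylcholine/sodium oleate/polyoxyl-40 hydrogenated castor oil) and 80% phosphate buffer pH 7.4. n = 7/group, with vehicle controls. Tail-vein parasitemia was taken weekly for 60 days and mortality recorded.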

Trypanosoma cruzi [4] = assay: Antitrypanosomal activity against Trypanosoma cruzi CL Brener infected in BALB/c mouse assessed as peak of maximum parasitemia at 107 umol/kg/day, po for 14 days administered in cholesterol/surfactant/phosphate buffer measured up to 60 days relative to control; format: functional
Method in brief: (§1)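 Male BALB/c mice (30 days old, 25–30 g, SPF) were infected i.p. with 10³ blood trypomastigotes, n = 7/group. Daily oral gavage in a microemulsion (cholesterol oil phase, phosphatidylcholine/sodium oleate/polyoxyl-40 hydrogenated castor oil surfactant, phosphate buffer pH 7.4) ran for 14 days from day 6; vehicle controls were included. Parasitemia was read weekly in tail-vein blood by hemocytometer for 60 days, with survival recorded.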

Trypanosoma cruzi [5] = assay: Antitrypanosomal activity against Trypanosoma cruzi CL Brener infected in BALB/c mouse assessed as peak of maximum parasitemia at 214 umol/kg/day, po for 14 days administered in cholesterol/surfactant/phosphate buffer measured up to 60 days relative to control; format: functional; method in brief: as §1
[6] = Selectivity index, ratio of IC50 for mouse J774.1 cells to IC50 for Trypanosoma cruzi Sylvio X-10 amastigotes; format: toxicity; details: read-out: Ratio IC50
Method in brief: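 J774.1 macrophages grown in DMEM with 10% heat-inactivated FCS and allowed to attach 48 h, then exposed 48 h at 37 °C to 12.5–400.0 μM. Triplicates. MTT 0.1 mg/mL for 3 h, read at 560 nm; IC50 by linear regression against the solvent control. SI = IC50 J774.1 / parasite IC50 (Sylvio X-10 amastigotes or Tulahuen 2 epimastigotes, the latter measured by A600 growth inhibition at day 5).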

Trypanosoma cruzi [7] = assay: Antitrypanosomal activity against Trypanosoma cruzi CL Brener infected in BALB/c mouse assessed as peak of maximum parasitemia at 107 umol/kg/day, po for 14 days administered in saline and tween 80 measured up to 60 days relative to control; format: functional
Method in brief: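 Male BALB/c mice (30 days old, 25–30 g, SPF) were infected i.p. with 10³ blood trypomastigotes, n = 8/group. Daily oral gavage in saline/Tween 80 (4:1) ran for 14 days from day 6 post-infection; controls received vehicle only. Parasitemia was counted weekly in tail-vein blood by hemocytometer for 60 days, and survival was recorded.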

Salmonella typhimurium [8] = assay: Mutagenic activity in Salmonella typhimurium TA1537 at 3.09 to 250 ug/plate by Ames test in presence of mouse liver S9 fraction; format: toxicity, organism-based; details: salmonella enterica subsp. enterica serovar typhimurium
Method in brief: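 Plate-incorporation Ames test on minimal glucose agar with 500 μL Aroclor-treated mouse liver S9 added. DMSO solutions were tested at five consecutive 3-fold dilutions from the highest non-toxic dose, in triplicate, with a DMSO negative control. Revertants were counted manually; a compound was scored mutagenic when revertants were at least twice the negative control for two or more consecutive doses.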

Salmonella typhimurium [9] = assay: Mutagenic activity in Salmonella typhimurium TA98 at 5 to 400 ug/plate by Ames test in presence of mouse liver S9 fraction; format: toxicity, organism-based; details: salmonella enterica subsp. enterica serovar typhimurium
Method in brief: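 Ames plate-incorporation assay with S. typhimurium TA98 in Vogel-Bonner E minimal glucose agar. Toxicity toward the bacteria was checked first. DMSO solutions were run in triplicate at five consecutive third-dilutions, starting at the highest non-toxic dose. Positive controls were 4-nitro-o-phenylenediamine (20.0 μg/plate) and 2-aminofluorene (10.0 μg/plate); DMSO was the negative control. Revertants were counted manually. A compound was called mutagenic when revertants were at least twice the negative control at two or more consecutive doses.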

[10] = Stability of the compound in aqueous solution assessed as compound remaining at 1 mM at pH 7.4 after 1 hr by TLC analysis; format: physicochemical; details: aqueous solution, pH 7.4; read-out: Stability
Method in brief: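 DMSO stocks diluted to final 1 mM in KCl·HCl pH 1.0, citrate pH 6.0, Tris·HCl pH 7.4 or borax·HCl pH 9.0 buffer. Incubated 1 h at 37 °C, then ethyl acetate extracts checked by TLC for decomposition products.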

Salmonella typhimurium [11] = assay: Mutagenic activity in Salmonella typhimurium TA102 at 3.09 to 250 ug/plate by Ames test; format: toxicity, organism-based; details: salmonella enterica subsp. enterica serovar typhimurium
Method in brief: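 Direct plate incubation on minimal glucose agar (Vogel-Bonner E). Compound toxicity to the bacteria was checked first. DMSO solutions were tested at five consecutive 3-fold dilutions, starting from the highest non-toxic dose, in triplicate, without metabolic activation. DMSO served as negative control. Revertants were counted manually; mutagenic = revertants at least double the negative control at two or more consecutive doses.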

Trypanosoma cruzi [12] = assay: Antitrypanosomal activity against Trypanosoma cruzi CL Brener infected in BALB/c mouse assessed as mouse survival at 107 umol/kg/day, po for 14 days administered in saline and tween 80 measured up to 60 days relative to control; format: functional
Method in brief: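 Male BALB/c mice (30 days old, 25–30 g, SPF) infected i.p.; daily intragastric gavage for 14 days, starting day 6 postinfection, in saline/Tween 80 (4:1 v/v); n = 8/group; vehicle-only control. Parasitemia counted by hemocytometer in tail-vein blood; survival followed to 65 days postinfection.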

Trypanosoma cruzi [13] = assay: Antitrypanosomal activity against Trypanosoma cruzi CL Brener infected in BALB/c mouse assessed as decrease in plasmodial antibodies at 214 umol/kg/day, po for 14 days administered in cholesterol/surfactant/phosphate buffer measured on day 60 by ELISA; format: functional, organism-based; details: in the assay text read “anti-Trypanosoma cruzi antibodies” for “plasmodial antibodies”
Method in brief: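 Infected male BALB/c mice (n = 7/group) were dosed orally for 14 days from day 6 post-infection in cholesterol/surfactant/phosphate buffer pH 7.4 microemulsion; the control group received vehicle. Anti-T. cruzi antibodies were measured by ELISA (each serum tested twice) at days 30 and 60 post-infection and compared with untreated animals and a healthy-animal cutoff.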

Br.C=CCn1c(-c2ccc(Cl)cc2)cs\c1=N/N=C/C=C/c1ccco1.O
pIC50 (Trypanosoma cruzi [1]): 5.89 | selectivity ratio [2]: > 1000 | survival at 214 µmol/kg (Trypanosoma cruzi [3]): 100% | Time (Trypanosoma cruzi [4]): 35 days | Time (Trypanosoma cruzi [5]): 35 days | selectivity ratio [6]: > 200 | Time (Trypanosoma cruzi [7]): 26 days | Activity (Salmonella typhimurium [8]): Non-toxic | Activity (Salmonella typhimurium [9]): Non-toxic | remaining at 1 h, 1000 µM [10]: > 95% | Activity (Salmonella typhimurium [11]): Non-toxic | survival at 107 µmol/kg (Trypanosoma cruzi [12]): 75% | Activity (Trypanosoma cruzi [13]): Active
